What was measured:
Mus musculus [1] = experiment: Compound was evaluated for anticonvulsant activity against subcutaneous pentylenetetrazole-induced convulsions after 4 hr; C is inactive at 300 mg/kg.; assay type: functional, organism-based; parameters: dose 300 mg/kg
Method in brief: (§1)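 Male Carworth Farms number-one mice were dosed ip in 30% PEG 400, at 30, 100 or 300 mg/kg (sometimes 600 mg/kg). Pentylenetetrazole, 85 mg/kg as a 0.5% solution, was injected subcutaneously in the posterior midline. Protection meant no episode of clonic spasms lasting at least 5 s during a 30-min observation period.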

Mus musculus [2] = experiment: Compound was evaluated for toxicity by rotarod assay method after 4 hr; C is inactive at 300 mg/kg.; assay type: organism-based; parameters: dose 300 mg/kg; settings: in vivo
Method in brief: (§2)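 Male Carworth Farms number-one mice received test compound intraperitoneally in 30% polyethylene glycol 400 at 30, 100 and 300 mg/kg, with 600 mg/kg in some cases. Neurological deficit was read at 30 min or 4 h after dosing on a 1-in.-diameter knurled plastic rod turning at 6 rpm. Toxicity was scored as failure to stay on the rod for 1 min.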

Mus musculus [3] = experiment: Compound was evaluated for toxicity by rotarod assay method after 30 minutes; C is inactive at 300 mg/kg.; assay type: organism-based; parameters: dose 300 mg/kg; settings: in vivo, 0.5 h; method in brief: as §2
Mus musculus [4] = experiment: Compound was evaluated for anticonvulsant activity against maximal electric shock (MES) induced convulsions after 30 minutes;C is inactive at 300 mg/kg.; assay type: functional, organism-based; parameters: dose 300 mg/kg
Mus musculus [5] = experiment: Compound was evaluated for anticonvulsant activity against subcutaneous pentylenetetrazole-induced convulsions after 30 minutes;C is inactive at 300 mg/kg.; assay type: functional, organism-based; parameters: dose 300 mg/kg; method in brief: as §1
Mus musculus [6] = experiment: Compound was evaluated for anticonvulsant activity against maximal electric shock (MES) induced convulsions after 4 hr; C is inactive at 300 mg/kg.; assay type: functional, organism-based; parameters: dose 300 mg/kg
Mus musculus [7] = experiment: Compound was evaluated for anticonvulsant activity against subcutaneous pentylenetetrazole-induced convulsions after 4 hr; C indicates no activity at 300 mg/kg.; assay type: functional, organism-based; parameters: dose 300 mg/kg; method in brief: as §1
Mus musculus [8] = experiment: Compound was evaluated for toxicity by rotarod assay method after 4 hr; C indicates no activity at 300 mg/kg.; assay type: organism-based; parameters: dose 300 mg/kg; settings: in vivo; method in brief: as §2
Mus musculus [9] = experiment: Compound was evaluated for anticonvulsant activity against maximal electric shock (MES) induced convulsions after 4 hr at a dose of 300 mg/kg; assay type: functional
Mus musculus [10] = experiment: Compound was evaluated for toxicity by rotarod assay method after 30 minutes at a dose of 300 mg/kg; assay type: organism-based; parameters: dose 300 mg/kg; settings: in vivo, 0.5 h; method in brief: as §2
Mus musculus [11] = organism: Mus musculus; experiment: Compound was evaluated for anticonvulsant activity against maximal electric shock induced seizures; assay type: functional
Method in brief: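 Male Carworth Farms number-one mice received the compound ip in 30% polyethylene glycol 400 before maximal electroshock testing, at several dose levels. The median effective dose (ED50) was obtained by the graphical method.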

Mus musculus [12] = experiment: Compound was evaluated for anticonvulsant activity against maximal electric shock (MES) induced convulsions after 30 minutes at a dose of 100 mg/kg; assay type: functional
[13] = Compound was evaluated for anticonvulsant activity by rotarod procedure; assay type: ADME, organism-based; settings: mouse, in vivo
Method in brief: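 Male Carworth Farms mice were dosed ip in 30% PEG 400 and then placed on a knurled plastic rod 1 in. in diameter, rotating at 6 rpm. Neurotoxicity was failure to stay on the rod for 1 min. TD50 was derived graphically.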

Mus musculus [14] = experiment: Compound was evaluated for anticonvulsant activity against subcutaneous pentylenetetrazole-induced convulsions; assay type: functional; settings: sc; method in brief: as §1
Mus musculus [15] = experiment: Compound was evaluated for anticonvulsant activity against subcutaneous pentylenetetrazole-induced convulsions after 30 minutes at a dose of 300 mg/kg; assay type: functional; method in brief: as §1
[16] = Protective index is the ratio of TD50 to ED50; assay type: ADME; settings: for selectivity ratio: read-out: Protective index
Method in brief: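 Protective index was calculated as rotorod TD50 divided by anti-MES ED50. Both were graphical median doses from ip dosing in 30% PEG 400 in male Carworth Farms mice.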

Mus musculus [17] = experiment: Compound was evaluated for anticonvulsant activity against maximal electric shock (MES) induced convulsions after 4 hr; C indicates no activity at 300 mg/kg.; assay type: functional, organism-based; parameters: dose 300 mg/kg
Mus musculus [18] = experiment: Compound was evaluated for anticonvulsant activity against maximal electric shock (MES) induced convulsions after 30 minutes at a dose of 300 mg/kg; assay type: functional
Mus musculus [19] = experiment: Compound was evaluated for anticonvulsant activity against subcutaneous pentylenetetrazole-induced convulsions after 4 hr at a dose of 300 mg/kg; assay type: functional; method in brief: as §1
Mus musculus [20] = experiment: Compound was evaluated for toxicity by rotarod assay method after 30 minutes; C indicates no activity at 300 mg/kg.; assay type: organism-based; parameters: dose 300 mg/kg; settings: in vivo, 0.5 h; method in brief: as §2
Mus musculus [21] = experiment: Compound was evaluated for toxicity by rotarod assay method after 30 minutes at a dose of 100 mg/kg; assay type: organism-based; parameters: dose 100 mg/kg; settings: in vivo, 0.5 h; method in brief: as §2
Mus musculus [22] = experiment: Compound was evaluated for anticonvulsant activity against subcutaneous pentylenetetrazole-induced convulsions after 30 minutes; C indicates no activity at 300 mg/kg.; assay type: functional, organism-based; parameters: dose 300 mg/kg; method in brief: as §1
Mus musculus [23] = experiment: Compound was evaluated for anticonvulsant activity against maximal electric shock (MES) induced convulsions after 30 minutes at a dose of 30 mg/kg; assay type: functional
Mus musculus [24] = experiment: Compound was evaluated for toxicity by rotarod assay method after 4 hr; E indicates no activity at 30 mg/kg.; assay type: organism-based; parameters: dose 30 mg/kg; settings: in vivo; method in brief: as §2
Mus musculus [25] = experiment: Compound was evaluated for anticonvulsant activity against maximal electric shock (MES) induced convulsions after 4 hr; E indicates no activity at 30 mg/kg.; assay type: functional, organism-based; parameters: dose 30 mg/kg
Mus musculus [26] = experiment: Compound was evaluated for anticonvulsant activity against subcutaneous pentylenetetrazole-induced convulsions after 30 minutes; E indicates no activity at 30 mg/kg.; assay type: functional, organism-based; parameters: dose 30 mg/kg; method in brief: as §1
Mus musculus [27] = experiment: Compound was evaluated for anticonvulsant activity against subcutaneous pentylenetetrazole-induced convulsions after 4 hr; E indicates no activity at 30 mg/kg.; assay type: functional, organism-based; parameters: dose 30 mg/kg; method in brief: as §1
Mus musculus [28] = experiment: Compound was evaluated for anticonvulsant activity against maximal electric shock (MES) induced convulsions after 4 hr at a dose of 100 mg/kg; assay type: functional
Mus musculus [29] = experiment: Compound was evaluated for toxicity by rotarod assay method after 4 hr at a dose of 300 mg/kg; assay type: organism-based; parameters: dose 300 mg/kg; settings: in vivo; method in brief: as §2
Mus musculus [30] = experiment: Compound was evaluated for anticonvulsant activity against subcutaneous pentylenetetrazole-induced convulsions after 30 minutes;C indicates no activity at 300 mg/kg.; assay type: functional, organism-based; parameters: dose 300 mg/kg; method in brief: as §1

| SMILES | Activity (Mus musculus [1]) | Toxicity (Mus musculus [2]) | Toxicity (Mus musculus [3]) | Activity (Mus musculus [4]) | Activity (Mus musculus [5]) | Activity (Mus musculus [6]) | Activity (Mus musculus [7]) | Toxicity (Mus musculus [8]) | ED50 (Mus musculus [11]) [mg/kg] | Activity (Mus musculus [12]) | TD50 [13] [mg/kg] | Activity (Mus musculus [15]) | selectivity ratio [16] | Activity (Mus musculus [17]) | Toxicity (Mus musculus [20]) | other results |
| --- | --- | --- | --- | --- | --- | --- | --- | --- | --- | --- | --- | --- | --- | --- | --- | --- |
| CC(NC(=O)c1ccc(N(C)C)cc1)c1ccccc1 (centres undefined) | No activity at 300 mg/kg | No activity at 300 mg/kg | No activity at 300 mg/kg | No activity at 300 mg/kg | No activity at 300 mg/kg | No activity at 300 mg/kg | – | – | – | – | – | – | – | – | – | – |
| CC(NC(=O)c1ccccc1)c1ccc(N)cc1 (centres undefined) | – | – | – | – | – | – | No activity at 300 mg/kg | No activity at 300 mg/kg | 68.2 | 3 | 190 | 2 | 2.79 | – | – | Activity (Mus musculus [9]): 2; Toxicity (Mus musculus [10]): 2; ED50 (Mus musculus [14]): 126 mg/kg; Protective index [16]: 1.51 |
| CN(C)c1ccc(C(=O)Nc2ccccc2)cc1 | No activity at 300 mg/kg | No activity at 300 mg/kg | No activity at 300 mg/kg | No activity at 300 mg/kg | No activity at 300 mg/kg | No activity at 300 mg/kg | – | – | – | – | – | – | – | – | – | – |
| CC(NC(=O)c1ccc(N)cc1)c1ccc(Cl)cc1 (centres undefined) | – | – | – | – | – | – | – | No activity at 300 mg/kg | – | – | – | 2 | – | No activity at 300 mg/kg | No activity at 300 mg/kg | Activity (Mus musculus [18]): 2; Activity (Mus musculus [19]): 2 |
| CC(NCc1ccc(N)cc1)c1ccccc1 (centres undefined) | – | – | – | – | – | – | No activity at 300 mg/kg | No activity at 300 mg/kg | 11.1 | – | 15.5 | – | 1.4 | No activity at 300 mg/kg | – | Toxicity (Mus musculus [21]): 3; Activity (Mus musculus [22]): No activity at 300 mg/kg; Activity (Mus musculus [23]): 4 |
| CNc1ccc(C(=O)NC(C)c2ccccc2)cc1 (centres undefined) | – | – | – | – | – | – | – | No activity at 300 mg/kg | – | 3 | – | 2 | – | – | No activity at 300 mg/kg | Activity (Mus musculus [9]): 2; Activity (Mus musculus [19]): 2 |
| CC(NC(=O)c1ccc(CN(C)C)cc1)c1ccccc1 (centres undefined) | – | – | – | – | – | – | – | – | 13 | – | 34.3 | – | 2.63 | – | – | Toxicity (Mus musculus [21]): 3; Toxicity (Mus musculus [24]): No activity at 30 mg/kg; Activity (Mus musculus [25]): No activity at 30 mg/kg; Activity (Mus musculus [26]): No activity at 30 mg/kg; Activity (Mus musculus [27]): No activity at 30 mg/kg; Activity (Mus musculus [23]): 4 |
| CC(NC(=O)c1ccc(N)cc1)c1ccc(F)cc1 (centres undefined) | – | – | – | – | – | – | No activity at 300 mg/kg | – | – | – | – | – | – | – | No activity at 300 mg/kg | Activity (Mus musculus [28]): 3; Activity (Mus musculus [18]): 2; Toxicity (Mus musculus [29]): 2; Activity (Mus musculus [30]): No activity at 300 mg/kg |
| CC(NCc1cccc(N)c1)c1ccccc1 (centres undefined) | – | – | – | – | – | – | No activity at 300 mg/kg | No activity at 300 mg/kg | 32.4 | 3 | 49.7 | – | 1.53 | No activity at 300 mg/kg | – | Toxicity (Mus musculus [10]): 2; Activity (Mus musculus [22]): No activity at 300 mg/kg |
| CN(C)c1ccc(C(=O)NCCc2ccccc2)cc1 | No activity at 300 mg/kg | No activity at 300 mg/kg | No activity at 300 mg/kg | No activity at 300 mg/kg | No activity at 300 mg/kg | No activity at 300 mg/kg | – | – | – | – | – | – | – | – | – | – |
